# In paper PMC7384521 (ACS chemical biology, 2020):
# How the values were obtained:
# [1] = tested on: SMARCA4(BD)-HiBiT; test: HiBiT CETSA of SMARCA4; type: cell-based; conditions: for luminescence of SMARCA4(BD)-HiBiT: OCI/AML-2 cells, 37 °C
# Method in brief: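 SMARCA4 bromodomain (residues 1426-1531) fused to HiBiT, stably expressed in OCI/AML-2 cells (alpha-MEM, 20% FBS) by lentiviral spinoculation: 2,000 rpm, 1 h, room temperature, 8 μg/mL polybrene. Cells were drug-treated at 37 °C without heating. Raw luminescence was read after adding Nano-Glo HiBiT lytic detection reagent.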
# [2] = tested on: full-length ENL-HiBiT; test: HiBiT CETSA melt curve of full-length ENL-HiBiT; type: cell-based; conditions: HEK293T cells
# [3] = tested on: ENL(YEATS)-HiBiT; test: HiBiT CETSA; type: cell-based
# [4] = tested on: ENL(YEATS)-HiBiT; test: HiBiT CETSA performed on pre-lysed cells; conditions: cells lysed first, then treated; 37 °C
# [5] = tested on: AF9(YEATS)-HiBiT; test: ITDR at 37 °C of AF9; type: cell-based; conditions: OCI/AML-2 cells, 1 hour
# [6] = tested on: BRD4 bromodomain 1 (BD1); test: HTRF histone-binding assay, BRD4 BD1 with tetra-acetyl H4
# Method in brief: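 BRD4 BD1 (purchased, 10 nM) with 13.3 nM tetra-acetylated H4. Buffer was 25 mM HEPES pH 7, 20 mM NaCl, 0.2% Pluronic F-127, 0.05% BSA; detection used 1 nM Eu-anti-His antibody plus 8.9 nM APC-streptavidin. Compound added by pin tool and incubated 2 h or more. Read at 337 nm excitation as the 665/620 nm emission ratio; percent inhibition relative to vehicle (maximum) and no-peptide (minimum) controls.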
# [7] = tested on: endogenous ENL protein; test: Immunoblot-based CETSA on endogenous ENL; type: cell-based; conditions: 80 μM, OCI/AML-2 cells, 1 hr
# Method in brief: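 CETSA on endogenous ENL followed a previously published protocol. Immunoblot detection used an anti-ENL rabbit monoclonal antibody (D9M4B) and an anti-GAPDH mouse monoclonal antibody (6C5).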
# [8] = biological target: T1, ENL YEATS (Homo sapiens, UniProt Q03111); test: HTRF histone-binding assay, ENL YEATS with H3K27cr
# T1 sequence (Q03111 1-148): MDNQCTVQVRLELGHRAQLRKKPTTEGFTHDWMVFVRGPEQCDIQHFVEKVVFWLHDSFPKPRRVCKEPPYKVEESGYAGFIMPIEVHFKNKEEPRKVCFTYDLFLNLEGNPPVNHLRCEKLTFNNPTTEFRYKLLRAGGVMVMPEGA
# Method in brief: (§1)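 HTRF in 25 mM HEPES pH 7, 20 mM NaCl, 0.2% Pluronic F-127, 0.05% BSA, with 1 nM Eu-anti-His antibody and 8.9 nM APC-streptavidin. ENL: recombinant His-tagged ENL YEATS(1-148), 5 nM, with 13.3 nM biotinylated H3(13-32)K27cr. AF9: purchased AF9 YEATS, 5 nM, with 100 nM of the same peptide. Compound pin-transferred, incubated ≥2 h; 337 nm excitation, 665/620 nm ratio; percent inhibition scaled to vehicle (max) and no-peptide (min) wells.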
# [9] = tested on: YEATS4/GAS41; test: Biolayer interferometry, immobilized biotin-YEATS4; type: binding; conditions: BLI
# [10] = biological target: T2, AF9 YEATS (Homo sapiens, UniProt P42568); test: HTRF histone-binding assay, AF9 YEATS with H3K27cr; conditions: read-out: IC50, HTRF AF9 YEATS crotonyl-lysine recognition
# T2 sequence (P42568 1-138 limits assumed): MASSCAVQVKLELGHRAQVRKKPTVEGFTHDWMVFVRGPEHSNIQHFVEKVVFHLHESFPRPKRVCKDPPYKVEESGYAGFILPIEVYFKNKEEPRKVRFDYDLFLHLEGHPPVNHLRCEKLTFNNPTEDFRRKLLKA
# Method in brief: as §1
# [11] = biological target: T1, ENL YEATS; test: MALDI-TOF mass spectrometry for covalent adducts; conditions: high-resolution MALDI-TOF
molecule,measurement,setting,value
O=C(/C=C/N1C[C@H]2C[C@@H]1CN2c1ccccn1)c1ccccc1O [PFI-3],concentration required to elevate the luminescence from SMARCA4(BD)-HiBiT,[1]; ITDR,80 µM
same,luminescence of SMARCA4(BD)-HiBiT,[1],able to elevate luminescence
C[C@H]1CCCN1Cc1nc2cc(NC(=O)c3ccc4c(cnn4C)c3)ccc2[nH]1 [SGC-iMLLT],luminescence-based melt curve of full-length ENL-HiBiT,[2],did not affect
same,"ITDR luminescence, wild-type ENL YEATS","[3]; 37 °C, HEK293T cells, 1 hour",dose-responsive increases in luminescence
same,CETSA melt curve of ENL(YEATS)-HiBiT,"[3]; HEK293T cells, 1-hour treatment, luminescence normalized to 37 °C",rightward shift
same,luminescence of SMARCA4(BD)-HiBiT,[1],no such effect
same,luminescence of ENL(YEATS)-HiBiT in cell lysates,[4],luminescence was increased
same,"ITDR luminescence, AF9(YEATS)-HiBiT",[5],dose-dependent increases in luminescence
"crotonylated histone peptide: peptide substrate, H3K27cr, used to treat cell lysates",luminescence of ENL(YEATS)-HiBiT in cell lysates,[4],luminescence was increased
O=C(/C=C/c1ccc(-n2ccnc2)cc1)N1CCN(C(=O)c2ccco2)CC1 [sCGT990],inhibition of BRD4 BD1 association with tetra-acetyl H4,[6],does not inhibit
same,stabilization of endogenous ENL by immunoblot-based CETSA,[7],"weak, if any, stabilization"
same,concentration required to reliably elevate ENL(YEATS)-HiBiT luminescence,"[3]; living cells, dose-response",80 µM
same,"IC50, HTRF ENL YEATS association with H3K27cr",[8],19 µM
same,binding to YEATS4/GAS41,[9],does not efficiently bind
same,IC50,[10],62 µM
same,covalent adducts with ENL YEATS,[11],unable to identify covalent adducts
